From ChEMBL document CHEMBL1150264, “Design and microwave-assisted synthesis of novel macrocyclic peptides active at melanocortin receptors: discovery of potent and selective hMC5R receptor antagonists” (J Med Chem, 2008)
Activity calls are given as the source filed them. No cut-off for these calls is given here.

How the values were obtained:
[1] = target: T1, Melanocyte-stimulating hormone receptor (Homo sapiens, UniProt Q01726); assay: Agonist activity at human melanocortin 1 receptor expressed in HEK293 cells assessed as cAMP accumulation; format: functional, cell-based
Procedure, shortened: (§1)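 Stably transfected HEK293 cells seeded 48 h before assay (50000 cells/well), rinsed, preincubated 1 min at 37 °C in Earle's balanced salt solution with 0.5 mM IBMX, then given peptide at varying concentrations for 3 min at 37 °C. Stopped with ice-cold Tris/EDTA and boiling 7 min. cAMP measured by [3H]cAMP competition for PKA against a standard curve. EC50 by nonlinear least-squares fit, mean of two experiments in triplicate.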
Target sequence in this assay (Q01726 whole entry): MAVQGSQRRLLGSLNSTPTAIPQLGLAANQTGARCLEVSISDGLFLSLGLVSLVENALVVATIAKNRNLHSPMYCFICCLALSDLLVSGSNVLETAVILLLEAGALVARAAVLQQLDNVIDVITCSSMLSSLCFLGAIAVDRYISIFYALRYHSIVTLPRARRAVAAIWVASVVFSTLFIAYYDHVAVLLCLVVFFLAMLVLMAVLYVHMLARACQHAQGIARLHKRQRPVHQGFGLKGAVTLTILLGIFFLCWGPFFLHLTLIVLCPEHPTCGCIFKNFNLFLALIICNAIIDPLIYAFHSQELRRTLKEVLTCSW

Melanocortin receptor 4 [2] = target: T2, Melanocortin receptor 4 (Homo sapiens, UniProt P32245); assay: Agonist activity at human melanocortin 4 receptor expressed in HEK293 cells assessed as cAMP accumulation at 10 uM; format: functional, cell-based
Procedure, shortened: (§2)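 cAMP accumulation assay in stably transfected HEK293 cells: 0.5 mM IBMX preincubation, 3 min ligand exposure at 37 °C, [3H]cAMP/PKA binding read-out against a standard curve. The cAMP produced at 10 μM ligand is expressed as percent of that produced by 10 μM MT-II (% max effect).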

Melanocortin receptor 3 [3] = target: T3, Melanocortin receptor 3 (Homo sapiens, UniProt P41968); assay: Agonist activity at human melanocortin 3 receptor expressed in HEK293 cells assessed as cAMP accumulation at 10 uM; format: functional, cell-based; procedure, shortened: as §2
Melanocortin receptor 3 [4] = target: T3, Melanocortin receptor 3; assay: Agonist activity at human melanocortin 3 receptor expressed in HEK293 cells assessed as cAMP accumulation at 10 uM realtive to MT2; format: functional, cell-based; procedure, shortened: as §2
Melanocortin receptor 5 [5] = target: T4, Melanocortin receptor 5 (Homo sapiens, UniProt P33032); assay: Displacement of [125I]-[Nle4, D-Phe7]alpha-MSH from human melanocortin 5 receptor expressed in HEK293 cells; format: cell-based
Procedure, shortened: (§3)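 Whole HEK293 cells stably expressing each hMCR, seeded 48 h before assay (50000 cells/well), washed in MEM with 25 mM bicarbonate. Cells incubated 40 min at 37 °C with unlabeled peptide plus [125I]-NDP-α-MSH (33.06 pM, 20000 cpm/well) in MEM, 25 mM HEPES pH 7.4, 0.2% BSA, 1 mM 1,10-phenanthroline, leupeptin, bacitracin. Cells washed, lysed with NaOH/Triton X-100, and gamma-counted. IC50 by nonlinear fit, two experiments in triplicate […].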

Melanocortin receptor 4 [6] = target: T2, Melanocortin receptor 4; assay: Agonist activity at human melanocortin 4 receptor expressed in HEK293 cells assessed as cAMP accumulation at 10 uM realtive to MT2; format: functional, cell-based; procedure, shortened: as §2
Melanocortin receptor 3 [7] = target: T3, Melanocortin receptor 3; assay: Displacement of [125I]-[Nle4, D-Phe7]alpha-MSH from human melanocortin 3 receptor expressed in HEK293 cells at 10 uM; format: cell-based
Melanocortin receptor 5 [8] = target: T4, Melanocortin receptor 5; assay: Agonist activity at human melanocortin 5 receptor expressed in HEK293 cells assessed as cAMP accumulation at 10 uM realtive to MT2; format: functional, cell-based; procedure, shortened: as §2
[9] = target: T1, Melanocyte-stimulating hormone receptor; assay: Agonist activity at human melanocortin 1 receptor expressed in HEK293 cells assessed as cAMP accumulation at 10 uM realtive to MT2; format: functional, cell-based; procedure, shortened: as §2
Target sequence in this assay (Q01726 whole entry, looked up): as the sequence (Q01726 whole entry) above

[10] = target: T1, Melanocyte-stimulating hormone receptor; assay: Displacement of [125I]-[Nle4, D-Phe7]alpha-MSH from human melanocortin 1 receptor expressed in HEK293 cells; format: cell-based; procedure, shortened: as §3
Target sequence in this assay (Q01726 whole entry): as above

Melanocortin receptor 4 [11] = target: T2, Melanocortin receptor 4; assay: Displacement of [125I]-[Nle4, D-Phe7]alpha-MSH from human melanocortin 4 receptor expressed in HEK293 cells; format: cell-based; procedure, shortened: as §3
Melanocortin receptor 5 [12] = target: T4, Melanocortin receptor 5; assay: Agonist activity at human melanocortin 5 receptor expressed in HEK293 cells assessed as cAMP accumulation at 10 uM; format: functional, cell-based; procedure, shortened: as §2
Melanocortin receptor 4 [13] = target: T2, Melanocortin receptor 4; assay: Displacement of [125I]-[Nle4, D-Phe7]alpha-MSH from human melanocortin 4 receptor expressed in HEK293 cells at 10 uM; format: cell-based
Melanocortin receptor 3 [14] = target: T3, Melanocortin receptor 3; assay: Agonist activity at human melanocortin 3 receptor expressed in HEK293 cells assessed as cAMP accumulation; format: functional, cell-based; procedure, shortened: as §1
Melanocortin receptor 3 [15] = target: T3, Melanocortin receptor 3; assay: Displacement of [125I]-[Nle4, D-Phe7]alpha-MSH from human melanocortin 3 receptor expressed in HEK293 cells; format: cell-based; procedure, shortened: as §3
[16] = target: T1, Melanocyte-stimulating hormone receptor; assay: Agonist activity at human melanocortin 1 receptor expressed in HEK293 cells assessed as cAMP accumulation at 10 uM; format: functional, cell-based; procedure, shortened: as §2
Target sequence in this assay (Q01726 whole entry, looked up): as the sequence (Q01726 whole entry) above

Melanocortin receptor 5 [17] = target: T4, Melanocortin receptor 5; assay: Antagonist activity at human melanocortin 5 receptor expressed in HEK293 cells; format: functional, cell-based
Procedure, shortened: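 Antagonism at hMC5R in the HEK293 cAMP assay (IBMX, 3 min at 37 °C, [3H]cAMP/PKA read-out). Four antagonist doses spanning 10−10 to 10−6 M were tested against MT-II agonist dose-response curves. pA2 derived by Schild analysis.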

Melanocortin receptor 5 [18] = target: T4, Melanocortin receptor 5; assay: Agonist activity at human melanocortin 5 receptor expressed in HEK293 cells assessed as cAMP accumulation; format: functional, cell-based; procedure, shortened: as §1
Melanocortin receptor 4 [19] = target: T2, Melanocortin receptor 4; assay: Agonist activity at human melanocortin 4 receptor expressed in HEK293 cells assessed as cAMP accumulation; format: functional, cell-based; procedure, shortened: as §1

T3 sequence (P41968 whole entry): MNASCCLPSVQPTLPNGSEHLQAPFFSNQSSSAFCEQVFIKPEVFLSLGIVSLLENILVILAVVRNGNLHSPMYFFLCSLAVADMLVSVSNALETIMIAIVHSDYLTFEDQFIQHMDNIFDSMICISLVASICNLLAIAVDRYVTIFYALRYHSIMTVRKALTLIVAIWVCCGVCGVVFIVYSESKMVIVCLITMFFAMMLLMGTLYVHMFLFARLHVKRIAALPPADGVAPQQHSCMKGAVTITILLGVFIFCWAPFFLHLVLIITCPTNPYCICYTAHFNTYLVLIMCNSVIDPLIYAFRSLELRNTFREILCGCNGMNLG
T2 sequence (P32245 whole entry): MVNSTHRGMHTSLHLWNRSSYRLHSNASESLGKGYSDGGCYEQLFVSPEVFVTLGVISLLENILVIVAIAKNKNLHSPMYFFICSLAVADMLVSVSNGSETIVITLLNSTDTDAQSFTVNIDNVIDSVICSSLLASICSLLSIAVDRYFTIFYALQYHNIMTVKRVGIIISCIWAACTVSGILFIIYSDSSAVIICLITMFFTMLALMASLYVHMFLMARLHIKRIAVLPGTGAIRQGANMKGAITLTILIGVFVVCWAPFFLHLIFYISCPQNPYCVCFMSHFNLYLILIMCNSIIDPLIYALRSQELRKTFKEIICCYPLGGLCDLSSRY
T4 sequence (P33032 whole entry): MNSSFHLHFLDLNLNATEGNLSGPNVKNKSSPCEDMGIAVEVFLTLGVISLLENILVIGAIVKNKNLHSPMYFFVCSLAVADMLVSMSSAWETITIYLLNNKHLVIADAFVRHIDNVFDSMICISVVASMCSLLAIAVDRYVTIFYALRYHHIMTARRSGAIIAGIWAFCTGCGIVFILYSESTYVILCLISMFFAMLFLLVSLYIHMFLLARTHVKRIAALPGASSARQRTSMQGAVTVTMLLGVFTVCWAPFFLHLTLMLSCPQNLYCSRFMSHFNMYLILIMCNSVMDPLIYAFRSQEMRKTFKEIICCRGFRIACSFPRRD

SMILES	EC50 [1] [µM]	Activity (Melanocortin receptor 4 [2])	Activity (Melanocortin receptor 3 [4]) [%]	IC50 (Melanocortin receptor 5 [5]) [µM]	Activity (Melanocortin receptor 4 [6]) [%]	Activity (Melanocortin receptor 5 [8]) [%]	Activity [9] [%]	IC50 [10] [µM]	IC50 (Melanocortin receptor 4 [11]) [µM]	Activity (Melanocortin receptor 5 [12])	EC50 (Melanocortin receptor 3 [14]) [µM]	IC50 (Melanocortin receptor 3 [15]) [µM]	other results
N=C(N)NCCC[C@@H]1NC(=O)[C@@H](Cc2ccccc2)NC(=O)[C@H](Cc2cnc[nH]2)NC(=O)c2cc([N+](=O)[O-])ccc2SC[C@@H](C(N)=O)NC(=O)[C@@H](Cc2c[nH]c3ccccc23)NC1=O	0.1	inactive	0	> 2	1	0	105	1	> 1	inactive			Activity (Melanocortin receptor 3 [3]): inactive; Activity (Melanocortin receptor 3 [7]): inactive
N=C(N)NCCC[C@@H]1NC(=O)[C@@H](Cc2ccccc2)NC(=O)C2(Cc3ccccc3C2)NC(=O)c2cc([N+](=O)[O-])ccc2SC[C@@H](C(N)=O)NC(=O)[C@H](Cc2c[nH]c3ccccc23)NC1=O	> 1	inactive	40	0.56	0	0	52	> 1		inactive	> 5		Activity (Melanocortin receptor 3 [7]): inactive; Activity (Melanocortin receptor 4 [13]): inactive
NC(=O)[C@@H]1CSc2ccc([N+](=O)[O-])cc2C(=O)N[C@@H](Cc2cnc[nH]2)C(=O)N[C@@H](Cc2ccc3ccccc3c2)C(=O)N[C@@H](CCCN=C(N)N)C(=O)N[C@@H](Cc2c[nH]c3ccccc23)C(=O)N1													IC50 (Melanocortin receptor 5 [5]; hek293): 0.13 µM; IC50 (Melanocortin receptor 3 [15]; hek293): > 1 µM; IC50 ([10]; hek293): > 2 µM; IC50 (Melanocortin receptor 4 [11]; hek293): > 5 µM; EC50 (Melanocortin receptor 3 [14]; hek293): 0.05 µM
N=C(N)NCCC[C@@H]1NC(=O)[C@@H](Cc2ccccc2)NC(=O)[C@@H]2CCCN2C(=O)c2cc([N+](=O)[O-])ccc2SC[C@@H](C(N)=O)NC(=O)[C@H](Cc2c[nH]c3ccccc23)NC1=O		inactive	> 100	0.058	0	0	0	> 1	> 1	inactive	> 1	0.38	Activity [16]: inactive
N=C(N)NCCC[C@@H]1NC(=O)[C@@H](Cc2ccccc2)NC(=O)[C@H](CC2CCCCC2)NC(=O)c2cc([N+](=O)[O-])ccc2SC[C@@H](C(N)=O)NC(=O)[C@H](Cc2c[nH]c3ccccc23)NC1=O	0.81	inactive	> 100	0.038	0	0	92	> 2		inactive	> 4	> 1	Activity (Melanocortin receptor 4 [13]): inactive
NC(=O)[C@@H]1CSc2ccc([N+](=O)[O-])cc2C(=O)N[C@@H](Cc2cnc[nH]2)C(=O)N[C@H](Cc2ccc3ccccc3c2)C(=O)N[C@@H](CCCN=C(N)N)C(=O)N[C@@H](Cc2c[nH]c3ccccc23)C(=O)N1	> 10			0.76				0.76				0.19	
N=C(N)NCCC[C@@H]1NC(=O)[C@H](Cc2ccc3ccccc3c2)NC(=O)[C@H](Cc2cnc[nH]2)NC(=O)c2cc([N+](=O)[O-])ccc2SC[C@@H](C(N)=O)NC(=O)[C@H](Cc2c[nH]c3ccccc23)NC1=O		inactive	21		0	0	0			inactive			Activity [16]: inactive; pA2 (Melanocortin receptor 5 [17]): 8.3
NC(=O)[C@@H]1CSc2ccc([N+](=O)[O-])cc2C(=O)N[C@@H](Cc2cnc[nH]2)C(=O)N[C@H](Cc2ccccc2)C(=O)N[C@@H](CCCN=C(N)N)C(=O)N[C@@H](Cc2ccc3ccccc3c2)C(=O)N1	0.071			0.34				0.18	> 1		0.056	0.61	
NC(=O)[C@@H]1CSc2ccc([N+](=O)[O-])cc2C(=O)N[C@@H](Cc2cnc[nH]2)C(=O)N[C@H](Cc2ccccc2)C(=O)N[C@@H](CCCN=C(N)N)C(=O)N[C@@H](Cc2c[nH]c3ccccc23)C(=O)N1	0.002			0.19				0.0037	0.047		0.002	0.04	EC50 (Melanocortin receptor 5 [18]): 0.044 µM; EC50 (Melanocortin receptor 4 [19]): 0.037 µM
